PMC11825259 (Heliyon, 2024)

Molecular target: urease (Canavalia ensiformis, UniProt P07374)
Assay: In vitro kinetic assay
Format: biochemical, jack bean
Method in brief: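 Jack bean urease was run without and with several concentrations of the test compound, and the data were plotted as Lineweaver–Burk double-reciprocal plots. A secondary replot of Km against inhibitor concentration gave Ki. All data were in triplicate.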

urease, sequence (P07374 whole entry, looked up): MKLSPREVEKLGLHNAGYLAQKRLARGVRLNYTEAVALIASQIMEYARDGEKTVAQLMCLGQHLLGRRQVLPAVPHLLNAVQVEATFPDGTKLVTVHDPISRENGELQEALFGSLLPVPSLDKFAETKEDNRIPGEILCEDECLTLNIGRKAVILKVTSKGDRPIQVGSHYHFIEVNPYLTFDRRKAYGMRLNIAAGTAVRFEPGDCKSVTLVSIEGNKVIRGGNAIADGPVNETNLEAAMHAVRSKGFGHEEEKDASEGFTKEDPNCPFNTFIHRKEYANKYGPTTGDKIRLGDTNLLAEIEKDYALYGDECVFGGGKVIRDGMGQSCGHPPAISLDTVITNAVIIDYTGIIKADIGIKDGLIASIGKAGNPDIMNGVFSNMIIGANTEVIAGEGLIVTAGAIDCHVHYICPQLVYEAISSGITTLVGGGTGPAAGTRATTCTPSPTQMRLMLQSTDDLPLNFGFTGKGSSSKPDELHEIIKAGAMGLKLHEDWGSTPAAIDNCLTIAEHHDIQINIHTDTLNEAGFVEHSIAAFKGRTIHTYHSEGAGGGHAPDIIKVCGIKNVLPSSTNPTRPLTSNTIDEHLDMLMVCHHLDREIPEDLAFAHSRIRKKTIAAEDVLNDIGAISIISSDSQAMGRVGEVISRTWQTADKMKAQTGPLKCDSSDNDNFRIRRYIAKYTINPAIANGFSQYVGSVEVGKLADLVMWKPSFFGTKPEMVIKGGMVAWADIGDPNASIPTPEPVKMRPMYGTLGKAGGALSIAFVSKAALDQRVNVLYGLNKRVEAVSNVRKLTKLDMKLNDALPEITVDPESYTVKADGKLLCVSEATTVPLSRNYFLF

For `Cc1cc(OCC(=O)N/N=C/c2ccc(OCc3cn(Cc4ccccc4)nn3)cc2)c2c(C)cc(=O)oc2c1` [13a, (E)-N'-(4-((1-Benzyl-1H-1,2,3-triazol-4-yl)methoxy)benzylidene)-2-((4,7-dimethyl-2-oxo-2H-chromen-5-yl)oxy)acetohydrazide], the Ki was 1.99 µM and the “type of urease inhibition” value (Lineweaver-Burk plot) was “uncompetitive inhibitor”.
